# pIC50: −log10 of the molar value.
# Key:
# Acetyl-CoA carboxylase 1 [1] = biological target: T1, Acetyl-CoA carboxylase 1 (Homo sapiens, UniProt Q13085); test: Inhibition of recombinant human C-terminal His-tagged ACC1 (1 to 2383 residues) expressed in baculovirus infected Sf9 insect cells preincubated for 15 mins followed by substrate addition and measured after 60 mins by ADP-glo luminescence assay
# Method in brief: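 Recombinant ACC1 in assay buffer preincubated with inhibitor in DMSO for 15 min at room temperature. Reaction started with substrate mixture and run 60 min at room temperature. Stopped with ADP-Glo reagent for 40 min, then detection reagent for 40 min to convert ADP to ATP, read by luminescence. Mean of two independent experiments.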
# A549 = test: Antiproliferative activity against human A549 cells assessed as cell growth inhibition after 72 hrs by MTT assay; assay type: functional, cell-based; settings: A549, 72 h
# Method in brief: (§1)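 HepG2, A549 or MDA-MB-231 cells grown in DMEM with 10% FBS and penicillin/streptomycin at 37 °C, 5% CO2. Seeded at 3×10^3 per well, left 24 h, then exposed to a range of concentrations for 72 h. MTT added for 4 h, formazan dissolved in DMSO, absorbance read at 550 nm. Mean ± SD, n=3.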
# Acetyl-CoA carboxylase 1 [2] = biological target: T1, Acetyl-CoA carboxylase 1; test: Inhibition of recombinant human C-terminal His-tagged ACC1 (1 to 2383 residues) expressed in baculovirus infected Sf9 insect cells at 5 uM preincubated for 15 mins followed by substrate addition and measured after 60 mins by ADP-glo luminescence assay relative to control
# Acetyl-CoA carboxylase 1 [3] = biological target: T1, Acetyl-CoA carboxylase 1; test: Inhibition of recombinant human C-terminal His-tagged ACC1 (1 to 2383 residues) expressed in baculovirus infected Sf9 insect cells at 0.1 uM preincubated for 15 mins followed by substrate addition and measured after 60 mins by ADP-glo luminescence assay relative to control
# [4] = Cytotoxicity against HUVEC assessed as cell viability at 100 uM after 72 hrs by MTT assay relative to control; assay type: cell-based; settings: human, HUVEC cells, read-out: Activity
# Method in brief: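 HUVEC kept in RPMI 1640 with 10% FBS at 37 °C, 5% CO2. Seeded at 3×10^3 per well and treated at 100 µM for 72 h after 24 h attachment. Viability by MTT with absorbance at 550 nm, as percent of control. Mean ± SD, n=3.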
# MDA-MB-231 = test: Antiproliferative activity against human MDA-MB-231 cells assessed as cell growth inhibition after 72 hrs by MTT assay; assay type: functional, cell-based; settings: MDA-MB-231, 72 h; method in brief: as §1
# HepG2 = test: Antiproliferative activity against human HepG2 cells assessed as cell growth inhibition after 72 hrs by MTT assay; assay type: functional, cell-based; settings: HepG2, 72 h; method in brief: as §1
pIC50 (Acetyl-CoA carboxylase 1 [1]),pIC50 (A549),inhibition (Acetyl-CoA carboxylase 1 [2]) [%],inhibition (Acetyl-CoA carboxylase 1 [3]) [%],pIC50 (MDA-MB-231),pIC50 (HepG2),Compound,"viability at 72 h, 100 µM [4] [%]"
< 7.00,5.66,94.4,43.6,< 5.00,< 5.00,CC(C)(C)n1cc2c(n1)C(=O)CC1(CCN(C(=O)c3cc(-c4ccccc4Cl)nc4ccccc34)CC1)O2,103
8.03,5.24,100,87.3,< 5.00,5.53,CC(C)(C)n1cc2c(n1)C(=O)CC1(CCN(C(=O)c3cc(-c4ccc(F)cc4)nc4ccccc34)CC1)O2,98.7
8.89,6.01,101,94.1,5.30,6.20,CC(C)(C)n1cc2c(n1)C(=O)CC1(CCN(C(=O)c3cc(-c4ccc(N)cc4)nc4ccccc34)CC1)O2,84.8
< 7.70,< 5.00,93.6,55,5.31,5.02,Cc1cc(C(=O)N2CCC3(CC2)CC(=O)c2nn(C(C)(C)C)cc2O3)c2ccccc2n1,101
< 7.70,5.14,96.7,59.1,5.04,5.33,CC(C)(C)n1cc2c(n1)C(=O)CC1(CCN(C(=O)c3cc(Cl)nc4ccccc34)CC1)O2,99.3
< 7.00,< 5.00,93.8,36.7,< 5.00,< 5.00,COc1cc(C(=O)N2CCC3(CC2)CC(=O)c2nn(C(C)(C)C)cc2O3)c2ccccc2n1,98.6
7.86,5.11,103,84,5.09,5.82,CC(C)(C)n1cc2c(n1)C(=O)CC1(CCN(C(=O)c3cc(-c4ccccn4)nc4ccccc34)CC1)O2,104
8.45,5.69,102,95.6,5.15,5.81,COc1ccc(-c2cc(C(=O)N3CCC4(CC3)CC(=O)c3nn(C(C)(C)C)cc3O4)c3ccccc3n2)cc1OC,93.7
< 7.70,< 5.00,97.7,56.9,5.50,5.34,CC(C)(C)n1cc2c(n1)C(=O)CC1(CCN(C(=O)c3cc(N4CCOCC4)nc4ccccc34)CC1)O2,34.4
< 7.00,5.73,95.5,41.8,< 5.00,< 5.00,Cc1ccccc1-c1cc(C(=O)N2CCC3(CC2)CC(=O)c2nn(C(C)(C)C)cc2O3)c2ccccc2n1,38.6
< 7.70,< 5.00,99.4,68,< 5.00,5.50,CC(C)Oc1cc(C(=O)N2CCC3(CC2)CC(=O)c2nn(C(C)(C)C)cc2O3)c2ccccc2n1,102
8.57,5.94,99.6,96.4,< 5.00,5.76,CN(C)c1ccc(-c2cc(C(=O)N3CCC4(CC3)CC(=O)c3nn(C(C)(C)C)cc3O4)c3ccccc3n2)cc1,91.3
8.36,–,–,–,–,–,COc1ccccc1[C@H](Cn1c(=O)n(C(C)(C)C(=O)O)c(=O)c2c(C)c(-c3ncco3)sc21)OC1CCOCC1 [FIRSOCOSTAT],–
8.22,5.63,104,93.2,< 5.00,6.20,CC(C)(C)n1cc2c(n1)C(=O)CC1(CCN(C(=O)c3cc(-c4ccc(Cl)cc4)nc4ccccc34)CC1)O2,87.3
< 7.70,< 5.00,97.4,52.8,5.09,5.02,CN1CCN(c2cc(C(=O)N3CCC4(CC3)CC(=O)c3nn(C(C)(C)C)cc3O4)c3ccccc3n2)CC1,93.5
< 7.70,< 5.00,97.6,59.6,5.38,5.07,CC(C)(C)n1cc2c(n1)C(=O)CC1(CCN(C(=O)c3cc(N4CCNCC4)nc4ccccc34)CC1)O2,102
8.65,5.28,101,93.8,< 5.00,5.84,Cc1ccc(-c2cc(C(=O)N3CCC4(CC3)CC(=O)c3nn(C(C)(C)C)cc3O4)c3ccccc3n2)cc1,49.6
8.25,5.03,102,93.2,< 5.00,6.09,CC(C)(C)n1cc2c(n1)C(=O)CC1(CCN(C(=O)c3cc(-c4ccc(Br)cc4)nc4ccccc34)CC1)O2,84.1
< 7.00,< 5.00,93.9,38.4,< 5.00,< 5.00,CCOc1cc(C(=O)N2CCC3(CC2)CC(=O)c2nn(C(C)(C)C)cc2O3)c2ccccc2n1,96.1
–,5.45,101,82.5,5.23,5.73,CC(C)(C)n1cc2c(n1)C(=O)CC1(CCN(C(=O)c3ccc4[nH]ncc4c3)CC1)O2,101
8.50,5.43,101,94.8,< 5.00,5.56,COc1ccc(-c2cc(C(=O)N3CCC4(CC3)CC(=O)c3nn(C(C)(C)C)cc3O4)c3ccccc3n2)cc1,102
8.22,5.71,101,90.5,< 5.00,5.68,CC(C)(C)n1cc2c(n1)C(=O)CC1(CCN(C(=O)c3cc(-c4ccccc4)nc4ccccc34)CC1)O2,97.3

Compound,pIC50 (Acetyl-CoA carboxylase 1 [1]),pIC50 (A549),inhibition (Acetyl-CoA carboxylase 1 [2]) [%],inhibition (Acetyl-CoA carboxylase 1 [3]) [%],pIC50 (MDA-MB-231),pIC50 (HepG2),"viability at 72 h, 100 µM [4] [%]"
COc1cccc2c1C(=O)c1c(O)c3c(c(O)c1C2=O)C[C@@](O)(C(=O)CO)C[C@@H]3O[C@H]1C[C@H](N)[C@H](O)[C@H](C)O1 [DOXORUBICIN],–,6.23,–,–,–,6.16,14.4
